# Laboratory results: ChEMBL document CHEMBL1165940, “Design, synthesis and biological evaluation of a novel series of anthrapyrazoles linked with netropsin-like oligopyrrole carboxamides as anticancer agents” (Bioorg Med Chem, 2010)
# Columns and labels:
# [1] = Cytotoxicity against human K/VP.5 cells after 72 hrs by MTS assay; format: functional, cell-based; settings: K/VP.5, 72 h
# How it was run: (§1)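 Suspension cultures in αMEM with 10% fetal calf serum: parental K562 and the etoposide-resistant sub-line K/VP.5, which has reduced topoisomerase IIα. IC50 from triplicate data fitted to a four-parameter logistic equation. Resistance factor is IC50 in K/VP.5 divided by IC50 in K562.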
# K562 [2] = assay: Resistant factor, ratio of IC50 human K/VP.5 cells to IC50 for human K562 cells; format: functional
# How it was run: as §1, with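 “IIα. Drugs freshly dissolved in DMSO (final ≤1.9% v/v) and given for 72 h, then MTS reduction read by absorbance.” for “IIα.”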
# K562 [3] = assay: Cytotoxicity against human K562 cells after 72 hrs by MTS assay; format: functional, cell-based; settings: K562, 72 h
# How it was run: as §1, with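 “IIα. Drugs freshly dissolved in DMSO (final ≤1.9% v/v) and given for 72 h, then MTS reduction read by absorbance.” for “IIα.”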
# Calf thymus DNA = assay: Binding affinity to calf thymus DNA assessed as increase in melting temperature at 1 uM by spectrophotometer analysis; format: nucleic-acid assay; settings: Bos taurus
# [4] = target: DNA topoisomerase 2-alpha (Homo sapiens) (UniProt P11388); assay: Inhibition of human recombinant topoisomerase 2 alpha-mediated Crithidia fasciculate kDNA decatenation at 20 uM relative to control
# Chain of DNA topoisomerase 2-alpha (Homo sapiens) (P11388 whole entry): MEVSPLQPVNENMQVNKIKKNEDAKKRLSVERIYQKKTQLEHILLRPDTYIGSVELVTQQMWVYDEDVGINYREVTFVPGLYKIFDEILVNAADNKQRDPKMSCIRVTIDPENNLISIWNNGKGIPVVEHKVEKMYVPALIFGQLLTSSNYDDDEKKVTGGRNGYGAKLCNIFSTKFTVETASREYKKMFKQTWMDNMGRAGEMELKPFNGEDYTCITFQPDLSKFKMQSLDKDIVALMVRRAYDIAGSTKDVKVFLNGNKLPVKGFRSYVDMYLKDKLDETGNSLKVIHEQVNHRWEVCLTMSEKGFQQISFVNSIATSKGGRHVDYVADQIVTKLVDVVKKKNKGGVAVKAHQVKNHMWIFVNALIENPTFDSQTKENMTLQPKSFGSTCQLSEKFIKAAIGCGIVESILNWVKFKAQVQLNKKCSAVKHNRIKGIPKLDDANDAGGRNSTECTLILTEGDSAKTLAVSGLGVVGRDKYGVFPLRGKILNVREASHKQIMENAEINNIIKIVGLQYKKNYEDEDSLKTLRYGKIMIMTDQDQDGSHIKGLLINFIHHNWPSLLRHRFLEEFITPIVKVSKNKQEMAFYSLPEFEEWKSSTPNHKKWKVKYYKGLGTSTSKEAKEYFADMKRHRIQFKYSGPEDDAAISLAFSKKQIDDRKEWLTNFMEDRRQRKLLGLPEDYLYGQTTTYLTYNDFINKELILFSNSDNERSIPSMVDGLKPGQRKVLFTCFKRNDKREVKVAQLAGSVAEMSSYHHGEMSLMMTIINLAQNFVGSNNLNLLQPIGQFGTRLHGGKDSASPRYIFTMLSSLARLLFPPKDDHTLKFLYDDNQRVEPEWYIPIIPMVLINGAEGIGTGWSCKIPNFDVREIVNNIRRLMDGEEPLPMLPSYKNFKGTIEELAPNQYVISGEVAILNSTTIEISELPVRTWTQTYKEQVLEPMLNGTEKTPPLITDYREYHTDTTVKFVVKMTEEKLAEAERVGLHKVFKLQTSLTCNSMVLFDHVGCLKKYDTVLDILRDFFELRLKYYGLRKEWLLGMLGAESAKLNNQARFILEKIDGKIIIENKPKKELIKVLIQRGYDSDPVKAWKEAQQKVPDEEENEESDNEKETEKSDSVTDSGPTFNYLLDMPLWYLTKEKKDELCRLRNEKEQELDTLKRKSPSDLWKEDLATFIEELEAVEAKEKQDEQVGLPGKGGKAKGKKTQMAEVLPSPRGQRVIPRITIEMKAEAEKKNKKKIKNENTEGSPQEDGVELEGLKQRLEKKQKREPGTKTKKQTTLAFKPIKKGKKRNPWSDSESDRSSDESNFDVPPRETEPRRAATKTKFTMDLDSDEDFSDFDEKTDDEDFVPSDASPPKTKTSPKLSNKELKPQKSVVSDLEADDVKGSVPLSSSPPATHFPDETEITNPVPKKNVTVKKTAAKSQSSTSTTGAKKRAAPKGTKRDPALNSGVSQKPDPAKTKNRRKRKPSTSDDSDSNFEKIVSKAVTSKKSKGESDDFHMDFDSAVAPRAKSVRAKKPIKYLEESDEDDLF
# How it was run: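 Topoisomerase IIα decatenation of kDNA with 20 µM compound, analysed by gel electrophoresis. Fully decatenated open circular DNA band quantified by densitometry. Inhibition calculated as 100 minus percentage relative integrated band intensity. Etoposide included as a control.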
# [5] = target: DNA topoisomerase 2-alpha (Homo sapiens) (UniProt P11388); assay: Inhibition of human recombinant topoisomerase 2 alpha assessed as stabilization of enzyme-PBR322 DNA complex at 100 uM relative to control
# How it was run: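 Closed circular pBR322 DNA with topoisomerase IIα and 100 µM compound at 37 °C; components mixed on ice before drug addition. Complexes trapped with SDS and products separated by gel electrophoresis containing ethidium bromide. Linear DNA bands quantified by densitometry relative to the band from 100 µM etoposide, set to 100%.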
# [6] = target: T1, DNA topoisomerase 1 (Homo sapiens) (UniProt P11387); assay: Inhibition of topoisomerase 1-mediated relaxation of supercoiled pBR322 DNA at 20 uM after 20 mins using ethidium bromide staining by electrophoresis relative to control
# T1 sequence (whole entry): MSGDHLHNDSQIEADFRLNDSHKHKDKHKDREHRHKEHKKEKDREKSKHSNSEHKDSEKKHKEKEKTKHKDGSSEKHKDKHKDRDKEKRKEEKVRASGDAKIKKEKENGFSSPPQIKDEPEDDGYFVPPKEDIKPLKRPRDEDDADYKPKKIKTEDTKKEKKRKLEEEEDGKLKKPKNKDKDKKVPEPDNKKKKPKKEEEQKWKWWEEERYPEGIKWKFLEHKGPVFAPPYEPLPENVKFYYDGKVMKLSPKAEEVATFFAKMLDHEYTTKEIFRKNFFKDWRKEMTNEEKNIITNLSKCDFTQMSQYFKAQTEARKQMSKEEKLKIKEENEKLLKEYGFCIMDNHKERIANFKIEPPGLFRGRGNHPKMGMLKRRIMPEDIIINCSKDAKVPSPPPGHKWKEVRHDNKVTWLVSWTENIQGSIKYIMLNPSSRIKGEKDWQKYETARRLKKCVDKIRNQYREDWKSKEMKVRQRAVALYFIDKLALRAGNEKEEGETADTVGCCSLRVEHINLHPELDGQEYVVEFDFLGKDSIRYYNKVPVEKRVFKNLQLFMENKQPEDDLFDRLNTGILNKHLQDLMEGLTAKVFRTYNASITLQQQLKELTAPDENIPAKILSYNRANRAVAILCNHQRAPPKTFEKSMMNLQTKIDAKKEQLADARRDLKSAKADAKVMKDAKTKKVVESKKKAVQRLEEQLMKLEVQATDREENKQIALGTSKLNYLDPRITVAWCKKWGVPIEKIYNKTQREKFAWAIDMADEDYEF
# How it was run: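 Nuclear extract (50 ng) used as the topoisomerase I source with 60 ng supercoiled pBR322 and 20 µM drug, 20 min at 37 °C. Reaction stopped with 0.05% SDS, then electrophoresis run without ethidium bromide and gel stained afterwards. Supercoiled band quantified by densitometry relative to DNA alone without enzyme (100%). Camptothecin at 50 µM was the positive control.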
# [7] = Chemical stability in DMSO-d6 assessed as decomposition after 24 hrs; format: physicochemical
# DC3F = assay: Cytotoxicity against hamster DC-3F cells; format: functional, cell-based; settings: Cricetulus griseus
SMILES,ΔTm (Calf thymus DNA),inhibition [4],% cleavage [5],inhibition [6],Stability [7],IC50 [1],Ratio IC50 (K562 [2]),IC50 (K562 [3]),IC50 (DC3F)
Cn1cc(NC(=O)c2cc(NC(=O)OC(C)(C)C)cn2C)cc1C(=O)NCCn1nc2c3c(cccc31)C(=O)c1c(Cl)cccc1-2,1 °C,97%,24%,47%,–,1.4 µM,0.7,2 µM,–
NCCn1nc2c3c(cccc31)C(=O)c1c(Cl)cccc1-2,2.7 °C,100%,18%,62%,–,3.5 µM,1,3.3 µM,–
Cn1cc(N)cc1C(=O)NCCn1nc2c3c(cccc31)C(=O)c1ccccc1-2,1.8 °C,94%,26%,10%,–,21.9 µM,1.7,12.7 µM,–
Cn1cc(NC(=O)c2cc(N)cn2C)cc1C(=O)NCCn1nc2c3c(cccc31)C(=O)c1ccccc1-2,2.7 °C,91%,6%,49%,–,6.4 µM,1.5,4.1 µM,–
CN(C)CC(=O)Nc1cc(C(=O)NCCn2nc3c4c(cccc42)C(=O)c2c(Cl)cccc2-3)n(C)c1,0.6 °C,97%,22%,21%,–,5.3 µM,1.5,3.5 µM,–
CN(C)CCNc1cccc2c1C(=O)c1cccc3c1c-2nn3CCNC(=O)c1cc(NC(=O)c2cc(NC(=O)CN(C)C)cn2C)cn1C,5.3 °C,–,–,–,–,0.63 µM,3,0.21 µM,–
O=C1c2c(Cl)cccc2-c2nn(CCO)c3cccc1c23,0.3 °C,56%,14%,70%,–,12 µM,0.8,14.3 µM,–
Cn1cc(NC(=O)c2cc(NC(=O)CNC(=N)N)cn2C)cc1C(=O)NCCC(=N)N [NETROPSIN],5.7 °C,39%,0%,–,–,> 50 µM,–,> 50 µM,3200 µM
Cn1cc(N)cc1C(=O)NCCn1nc2c3c(cccc31)C(=O)c1c(Cl)cccc1-2,0.8 °C,91%,29%,14%,–,11.4 µM,1.2,9.9 µM,–

# Now from value to compound, other results behind:
ΔTm (Calf thymus DNA),inhibition [4],% cleavage [5],inhibition [6],Stability [7],SMILES,IC50 [1],Ratio IC50 (K562 [2]),IC50 (K562 [3]),IC50 (DC3F)
0.6 °C,94%,16%,52%,–,Cn1cc(NC(=O)c2cc(N)cn2C)cc1C(=O)NCCn1nc2c3c(cccc31)C(=O)c1c(Cl)cccc1-2,36.6 µM,2.9,12.5 µM,–
4.3 °C,91%,–,23%,–,CN(C)CC(=O)Nc1cc(C(=O)Nc2cc(C(=O)NCCn3nc4c5c(cccc53)C(=O)c3ccccc3-4)n(C)c2)n(C)c1,0.14 µM,1.1,0.13 µM,–
8.4 °C,30%,0%,–,–,COc1cccc2c1C(=O)c1c(O)c3c(c(O)c1C2=O)C[C@@](O)(C(=O)CO)C[C@@H]3O[C@H]1C[C@H](N)[C@H](O)[C@H](C)O1 [DOXORUBICIN],–,–,0.033 µM,–
0.9 °C,60%,24%,66%,–,O=C1c2ccccc2-c2nn(CCO)c3cccc1c23,10.2 µM,0.9,11.9 µM,–
1.6 °C,94%,18%,16%,–,CN(C)CC(=O)Nc1cc(C(=O)NCCn2nc3c4c(cccc42)C(=O)c2ccccc2-3)n(C)c1,3.9 µM,1.4,2.7 µM,–
0.4 °C,91%,4%,31%,–,Cn1cc(NC(=O)c2cc(NC(=O)OC(C)(C)C)cn2C)cc1C(=O)NCCn1nc2c3c(cccc31)C(=O)c1ccccc1-2,0.82 µM,0.8,1 µM,–
0.7 °C,94%,11%,47%,Stable,Cn1cc(NC(=O)OC(C)(C)C)cc1C(=O)NCCn1nc2c3c(cccc31)C(=O)c1c(Cl)cccc1-2,11 µM,1,10.7 µM,–
1.3 °C,91%,18%,11%,Stable,Cn1cc(NC(=O)OC(C)(C)C)cc1C(=O)NCCn1nc2c3c(cccc31)C(=O)c1ccccc1-2,22 µM,1.5,14.4 µM,–
2.2 °C,75%,29%,100%,–,NCCn1nc2c3c(cccc31)C(=O)c1ccccc1-2,3.1 µM,1.7,1.8 µM,–
1.7 °C,97%,–,31%,–,CN(C)CC(=O)Nc1cc(C(=O)Nc2cc(C(=O)NCCn3nc4c5c(cccc53)C(=O)c3c(Cl)cccc3-4)n(C)c2)n(C)c1,0.21 µM,1.1,0.19 µM,–
